From PubChem
IDH1 R132H inh: blocks human IDH1 R132H reductase activity. 70,000 tested, 0.18% active. diaphorase/resazurin fluorescence, 60 min. inhibition, % at 10 µM; in the data active = inhibition above about 34%; inconclusive = no clear call, values can overlap the other calls; inactive = below about 11%;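 note: 0% = DMSO and 100% = no enzyme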
Target sequence (O75874 whole entry R132H): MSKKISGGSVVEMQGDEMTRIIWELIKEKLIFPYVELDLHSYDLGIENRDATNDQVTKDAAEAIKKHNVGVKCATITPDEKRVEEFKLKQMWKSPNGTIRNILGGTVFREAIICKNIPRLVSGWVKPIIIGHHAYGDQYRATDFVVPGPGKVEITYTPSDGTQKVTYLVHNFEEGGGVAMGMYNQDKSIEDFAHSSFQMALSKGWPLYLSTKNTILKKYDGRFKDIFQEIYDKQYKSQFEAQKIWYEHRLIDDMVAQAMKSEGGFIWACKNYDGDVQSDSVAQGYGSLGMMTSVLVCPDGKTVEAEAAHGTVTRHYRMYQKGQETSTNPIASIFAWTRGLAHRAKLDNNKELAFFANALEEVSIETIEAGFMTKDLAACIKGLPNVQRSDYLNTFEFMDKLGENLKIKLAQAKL
KDM4C inh: blocks human GASC-1 (KDM4C) demethylase activity; GST-KDM4C 2-372, H3K9me3 peptide, LANCE TR-FRET; inhibition, % at 12.5 µM; Q9H3R0; 96,000 tested, 0.15% active;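 active = mean replicate inhibition above about 25%, with at least 55% of replicates also reaching it, limit read from the data, passing the limit was not always enough; inconclusive = only one of those two conditions met; inactive = neither condition met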
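reagent = H3K9me3 peptide substrate, Fe(II), 2-oxoglutarate | system = GST-tagged GASC-1 (JMJD2C) catalytic fragment, aa 2-372 | amount = enzyme final amount 10 nM | read-out = Fall in 671/618 emission ratio as inhibition | medium = HEPES buffer, pH 7.5, plus ascorbate | schedule = 30 min reaction, 60 min detection, RT | measured by = LANCE TR-FRET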
T cruzi growth-1: inhibitors of T. cruzi proliferation; T. cruzi beta-gal in NIH3T3, GalScreen luminescence, 90 h; inhibition, % at 8.34 µM; 77,000 tested, 5.9% active;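 active = mean inhibition above about 93%, with at least 55% of replicates each passing it, limit read from the data, passing the limit was not always enough; inconclusive = only one of those two conditions holds; inactive = neither condition holds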
Pf Dd2 growth: inhibitors of Plasmodium falciparum Dd2 growth; AID 1159554; 94,000 tested, 2.3% active; activity change, % at 10 µM; P. falciparum Dd2 growth, SYBR Green, 72 h; stronger effect = lower value; in the data active = activity change below about -80%; inconclusive = no clear call, values can overlap the other calls
T cruzi growth-2: blocks T. cruzi growth in NIH3T3 host cells; shares compounds with T cruzi growth-1; T. cruzi beta-gal in NIH3T3, GalScreen luminescence, 90 h; inhibition, % at 8.35 µM; 5,600 tested, 72% active;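 active = mean replicate inhibition above about 95% and at least 55% of replicates individually reaching it, limit read from the data; inconclusive = only one of the two criteria is met; inactive = neither criterion is met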
T cruzi growth-3: Trypanosoma cruzi proliferation inhibition; shares compounds with T cruzi growth-1; T. cruzi beta-gal in NIH3T3, GalScreen luminescence, 90 h; inhibition, % at 2.09 µM; 5,600 tested, 21% active; AID 651740;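 active = mean inhibition above about 95%, with at least 55% of replicates also reaching it, limit read from the data; inconclusive = meets just one of the two conditions; inactive = meets neither condition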;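 note: plate controls were neutral control median for no effect and positive control median for full effect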
NIH3T3 tox: cytotoxicity in mouse NIH/3T3 fibroblasts; shares compounds with T cruzi growth-1; NIH/3T3 viability, CellTiter-Glo ATP luminescence, 90 h; cytotoxicity (signal decrease), % at 8.35 µM; 5,600 tested, 14% active; AID 651742;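 active = mean signal decrease across replicates above about 35% based on untreated-well scatter, with enough replicates individually passing, limit read from the data; inconclusive = no rule stated though some were filed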;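 note: 0% = median of neutral control wells and 100% = median of positive control wells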
NIH3T3 tox 2: kills mouse NIH/3T3 fibroblasts; 5,600 tested, 56% active; inhibition, % at 24.9 µM; shares compounds with T cruzi growth-1; NIH/3T3 viability, CellTiter-Glo ATP luminescence, 90 h; AID 651744;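 active = mean loss of cell viability signal at or above a set limit, and enough replicates individually reaching it; inconclusive = meets only the mean limit or only the replicate share; inactive = meets neither condition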;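 note: 0% = median of neutral control wells and 100% = median of positive control wells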
An asterisk follows results filed as active. The list is not random: actives were taken first. Their share in the collection is about 5.8%.

COc1ccc(Cl)cc1NC(=O)CSc1nnc(-c2cccc(C)c2)n1C was read as IDH1 R132H inh -0.2.
CN1[C@@H]2Cn3c(ccc(C4=CCCCC4)c3=O)[C@H]1[C@@H](C(=O)NCc1cc(F)cc(F)c1)[C@@H]2CO was read as KDM4C inh 1.1 and T cruzi growth-1 39.9.
For Cc1ccc(S(=O)(=O)N(C)C[C@H]2Oc3c(cccc3N(C)C)C(=O)N([C@H](C)CO)C[C@@H]2C)cc1 the results were IDH1 R132H inh -5.3, KDM4C inh -1.0, T cruzi growth-1 inconclusive, Pf Dd2 growth -0.2, T cruzi growth-2 98.7*, T cruzi growth-3 15.2, NIH3T3 tox 8.2 and NIH3T3 tox 2 27.8*.
For C[C@@H]1CN([C@@H](C)CO)S(=O)(=O)c2ccc(C3=CCCCC3)cc2O[C@H]1CN(C)C(=O)C1CCCCC1 the results were IDH1 R132H inh 5.6, KDM4C inh 0.0, T cruzi growth-1 117.8*, Pf Dd2 growth -46.3, T cruzi growth-2 104.1*, T cruzi growth-3 45.4, NIH3T3 tox 9.2 and NIH3T3 tox 2 96.4*.
Screening C[C@@H]1CN([C@@H](C)CO)C(=O)c2cc(NC(=O)C3CC3)ccc2O[C@@H]1CN(C)Cc1ccc(C(=O)Nc2ccccc2N)cc1 returned IDH1 R132H inh -0.1, KDM4C inh -0.5, T cruzi growth-1 58.7 and Pf Dd2 growth -18.2.
For CC(C)c1cn(CC[C@H]2CC[C@@H](NS(=O)(=O)c3ccccc3)[C@@H](CO)O2)nn1 the results were IDH1 R132H inh 0.2, KDM4C inh -0.2, T cruzi growth-1 -5.2 and Pf Dd2 growth -10.3.
Screening C[C@H]1CN([C@@H](C)CO)C(=O)c2c(c3ccccc3n2C)-c2ccccc2CO[C@H]1CN(C)Cc1ccc(C(F)(F)F)cc1 returned KDM4C inh 0.1 and Pf Dd2 growth inconclusive.
`COc1ccc(-c2ccc3c(c2)O[C@H](CN(C)C(=O)c2ccccc2F)[C@@H](C)CN([C@@H](C)CO)S3(=O)=O)cc1` gave IDH1 R132H inh -0.4, KDM4C inh -0.1, T cruzi growth-1 106.3*, Pf Dd2 growth -68.7, T cruzi growth-2 104.5*, T cruzi growth-3 67.7, NIH3T3 tox 12.3 and NIH3T3 tox 2 54.0*.
C[C@H](CO)N1C[C@H](C)[C@H](CN(C)Cc2ccc(-c3ccccc3)cc2)Oc2ccc(NC(=O)NC3CCCCC3)cc2C1=O was read as IDH1 R132H inh -0.9, KDM4C inh -2.1, T cruzi growth-1 111.0*, Pf Dd2 growth 12.7, T cruzi growth-2 104.2*, T cruzi growth-3 18.8, NIH3T3 tox 12.7 and NIH3T3 tox 2 47.0*.
For C[C@H](CO)N1C[C@H](C)[C@H](CN(C)S(=O)(=O)c2ccccc2)Oc2ncc(C#Cc3ccc(F)cc3)cc2C1=O the results were IDH1 R132H inh -1.2, KDM4C inh -3.4, T cruzi growth-1 inconclusive, Pf Dd2 growth -56.7, T cruzi growth-2 106.9*, T cruzi growth-3 53.8, NIH3T3 tox 20.5 and NIH3T3 tox 2 16.2.
O=C(c1ccc(F)cc1)N1CCCCN2[C@@H](CO)[C@@H](c3ccc(C#CC4(O)CCCC4)cc3)[C@@H]2C1 was read as KDM4C inh 0.2, T cruzi growth-1 inconclusive, Pf Dd2 growth 2.5, T cruzi growth-2 80.4, T cruzi growth-3 3.6, NIH3T3 tox -3.9 and NIH3T3 tox 2 5.4.
OC[C@H]1[C@H](c2ccc(C#CC3(O)CCCC3)cc2)[C@@H]2CN(Cc3cncnc3)CCCCN12 was read as KDM4C inh 2.2, T cruzi growth-1 97.6*, Pf Dd2 growth -12.5, T cruzi growth-2 82.3, T cruzi growth-3 39.9, NIH3T3 tox 4.3 and NIH3T3 tox 2 -1.5.
For COc1cccc(-c2ccc3c(c2)O[C@@H](CN(C)C(=O)C2CC2)[C@@H](C)CN([C@@H](C)CO)S3(=O)=O)c1 the results were KDM4C inh -0.2, T cruzi growth-1 104.8*, Pf Dd2 growth -20.6, T cruzi growth-2 79.2, T cruzi growth-3 61.3, NIH3T3 tox 16.0 and NIH3T3 tox 2 45.0*.
Screening COc1cccc(S(=O)(=O)N[C@H]2CC[C@@H](CCNC(=O)Cc3ccncc3)O[C@H]2CO)c1 returned IDH1 R132H inh -0.2, KDM4C inh 0.7, T cruzi growth-1 106.2*, Pf Dd2 growth -5.1, T cruzi growth-2 43.6, T cruzi growth-3 -9.3, NIH3T3 tox -2.2 and NIH3T3 tox 2 -3.8.
Screening C[C@@H]1CN([C@@H](C)CO)C(=O)c2cc(NC(=O)Nc3ccc(C(F)(F)F)cc3)ccc2O[C@@H](C)CCCCO[C@H]1CN(C)S(=O)(=O)c1ccccc1 returned KDM4C inh -0.4, T cruzi growth-1 109.3*, Pf Dd2 growth -49.2, T cruzi growth-2 103.4*, T cruzi growth-3 113.8*, NIH3T3 tox 14.2 and NIH3T3 tox 2 16.1.
Screening Cc1noc(C)c1S(=O)(=O)Nc1ccc2c(c1)C(=O)N([C@@H](C)CO)C[C@H](C)[C@H](CN(C)C(=O)Nc1ccc(C(F)(F)F)cc1)OCCCC[C@H](C)O2 returned IDH1 R132H inh 1.9, KDM4C inh -0.2, T cruzi growth-1 66.3 and Pf Dd2 growth -45.7.
CC(C)NC(=O)N1CCCCN2[C@@H](CO)[C@H](c3ccc(C#Cc4ccccc4F)cc3)[C@@H]2C1 was read as KDM4C inh -2.8, T cruzi growth-1 113.1*, Pf Dd2 growth -16.5, T cruzi growth-2 96.4*, T cruzi growth-3 78.6, NIH3T3 tox 50.9* and NIH3T3 tox 2 103.5*.
`OC[C@H]1[C@H](c2ccc(C#Cc3ccccc3)cc2)[C@H]2CN(CC3CCOCC3)CCCCN21` gave KDM4C inh -1.3, T cruzi growth-1 102.5*, Pf Dd2 growth -57.5, T cruzi growth-2 108.8*, T cruzi growth-3 86.6, NIH3T3 tox 75.9* and NIH3T3 tox 2 104.9*.
Screening CC(=O)NC[C@H]1[C@H](c2ccc(-c3cccnc3)cc2)[C@H](CO)N1C(=O)C1CC1 returned KDM4C inh -1.7, T cruzi growth-1 111.1*, Pf Dd2 growth 1.4, T cruzi growth-2 8.9, T cruzi growth-3 -34.8, NIH3T3 tox -3.3 and NIH3T3 tox 2 0.1.
For COCC(=O)N1CCCCN2[C@@H](CO)[C@H](c3ccc(C#Cc4cccnc4)cc3)[C@@H]2C1 the results were KDM4C inh 0.1, T cruzi growth-1 99.2*, Pf Dd2 growth 20.7, T cruzi growth-2 92.5, T cruzi growth-3 36.2, NIH3T3 tox 13.1 and NIH3T3 tox 2 21.9.
For CC(=O)Nc1ccc(Br)cc1-c1nc2ccccc2nc1OCc1cccc(Cl)c1 the results were IDH1 R132H inh -0.1.
